ChEMBL document CHEMBL2062455, “Daphmacromines A-J, alkaloids from Daphniphyllum macropodum” (J Nat Prod, 2012)

Key:
[1] = system: SMMC-7721; experiment: Cytotoxicity against human SMMC7721 cells after 48 hrs by MTT assay; assay type: functional, cell-based; conditions: SMMC-7721, 48 h
Method in brief: (§1)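 Cells kept in DMEM or RPMI-1640 with 10% FBS at 37 °C, 5% CO2. Initial density 5 × 10^3 to 1 × 10^4 cells/mL. Adherent cells attached 12 h before dosing; suspension cells seeded just before dosing. Compounds at 40 μM, triplicate, 48 h, cisplatin and paclitaxel as positive controls. MTT then 4 h at 37 °C, SDS lysis, OD 595 nm. IC50 by Reed–Muench method.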

[2] = Toxicity in brine shrimp assessed as mortality at […] after 24 hrs by microscopic analysis; assay type: organism-based; conditions: artemia salina, in vivo; read-out: Activity
Method in brief: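 Artemia salina eggs hatched in artificial seawater for 48 h at 28 °C to give nauplii. Compounds dissolved in DMSO, then diluted in artificial seawater to 100, 50 and 10 mg/L and tested in triplicate, with DMSO control wells. 15−25 nauplii per well, covered plate, 28 °C, 24 h. Nonmotile nauplii were scored as dead under the microscope.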

[3] = system: SW480; experiment: Cytotoxicity against human SW480 cells after 48 hrs by MTT assay; assay type: functional, cell-based; conditions: SW480, 48 h; method in brief: as §1
[4] = system: MCF7; experiment: Cytotoxicity against human MCF7 cells after 48 hrs by MTT assay; assay type: functional, cell-based; conditions: MCF7, 48 h; method in brief: as §1
[5] = system: A549; experiment: Cytotoxicity against human A549 cells after 48 hrs by MTT assay; assay type: functional, cell-based; conditions: A549, 48 h; method in brief: as §1
[6] = system: HL-60; experiment: Cytotoxicity against human HL60 cells after 48 hrs by MTT assay; assay type: functional, cell-based; conditions: HL-60, 48 h; method in brief: as §1

Compound | IC50 [1] | mortality at 24 h [2] | IC50 [3] | IC50 [4] | IC50 [5] | IC50 [6]
CC[C@]1(OC)CCC2(CO1)[C@@H]1CCC3=C4[C@@H](CC3=O)[C@H](C(=O)OC)C[C@@]42CN(C)C1 (stereo partly specified) [DAPHMACROMINE G] | > 40 µM | 67.7% | > 40 µM | > 40 µM | > 40 µM | > 40 µM
COC(=O)[C@@H]1C[C@]23C4=NC[C@@H](C)[C@]45C[C@@H](OC(C)=O)[C@@]2(COC(C)=O)[C@H](CCC2=C3[C@@H]1CC2)[C@H]5O [DAPHTENIDINE C] | > 40 µM | 31.8% | > 40 µM | > 40 µM | > 40 µM | > 40 µM
CCC1=CCC2(CO1)[C@@H]1CCC3=C4[C@H](CC3=O)[C@H](C(=O)OC)C[C@@]42CN(C)C1 (stereo partly specified) [DAPHMACROMINE I] | > 40 µM | 64.6% | > 40 µM | > 40 µM | > 40 µM | > 40 µM
CCO[C@@]1(CC)CCC2(CO1)[C@@H]1CCC3=C4[C@H](CC3=O)[C@H](C(=O)OC)C[C@@]42CN(C)C1 (stereo partly specified) [DAPHMACROMINE C] | > 40 µM | 50.9% | > 40 µM | > 40 µM | > 40 µM | > 40 µM
COC(=O)[C@@H]1C[C@@]23C4=C(CC[C@@H]5CN6C[C@@H](C)[C@@H](C[C@@H](OC(C)=O)[C@@]52COC(C)=O)C63)CC[C@@H]41 [DEOXYYUZURIMINE] | > 40 µM | 81.8% | > 40 µM | > 40 µM | > 40 µM | > 40 µM
CCOC(=O)[C@@H]1C[C@@]23CN(C)C[C@@H](CCC4=C2[C@H]1CC4=O)C31CC[C@](CC)(OC)OC1 (stereo partly specified) [DAPHMACROMINE B] | > 40 µM | 49.9% | > 40 µM | > 40 µM | > 40 µM | > 40 µM
COC(=O)[C@@H]1C[C@@]23C(=O)N4C[C@@H](CCC5=C2[C@@H]1CC5)[C@]3(CO)/C=C\C(=O)[C@H](C)C4 | > 40 µM | 38.3% | > 40 µM | > 40 µM | > 40 µM | > 40 µM
COC(=O)[C@@H]1C[C@@]23CN(C)C[C@@H](CCC4=C2[C@@H]1CC4=O)C31CC=C(C(C)C)OC1 (stereo partly specified) [DAPHMACROMINE J] | > 40 µM | 55.2% | > 40 µM | > 40 µM | > 40 µM | > 40 µM
CCOC(=O)[C@@H]1C[C@@]23CN(C)C[C@@H](CCC4=C2[C@@H]1CC4=O)C31CC[C@](CC)(OC)OC1 (stereo partly specified) [DAPHMACROMINE A] | > 40 µM | 41% | > 40 µM | > 40 µM | > 40 µM | > 40 µM
CC[C@@]1(OC)CCC2(CO1)[C@@H]1CCC3=C4[C@H](CC3=O)[C@H](C(=O)OC)C[C@@]42CN(C)C1 (stereo partly specified) [DAPHMACROMINE F] | > 40 µM | 45% | > 40 µM | > 40 µM | > 40 µM | > 40 µM
COC(=O)[C@@H]1C[C@@]23CN(C)C[C@@H](CCC4=C2[C@H]1CC4=O)C31CC[C@@](O)(C(C)C)OC1 (stereo partly specified) [DAPHMACROMINE H] | > 40 µM | – | > 40 µM | > 40 µM | > 40 µM | > 40 µM
CC[C@]1(OC)CCC2(CO1)[C@@H]1CCC3=C4[C@H](CC3=O)[C@H](C(=O)OC)C[C@@]42CN(C)C1 (stereo partly specified) [DAPHMACROMINE E] | > 40 µM | 70.9% | > 40 µM | > 40 µM | > 40 µM | > 40 µM
CCO[C@@]1(CC)CCC2(CO1)[C@@H]1CCC3=C4[C@@H](CC3=O)[C@H](C(=O)OC)C[C@@]42CN(C)C1 (stereo partly specified) [DAPHMACROMINE D] | > 40 µM | 53.8% | > 40 µM | > 40 µM | > 40 µM | > 40 µM
COC(=O)[C@@H]1C[C@@]23C4=C(CC[C@@H]5CN6C[C@@H](C)[C@@H](C[C@@H](OC(C)=O)[C@@]52COC(C)=O)[C@]63O)CC[C@@H]41 [YUZURIMINE] | > 40 µM | 70.8% | > 40 µM | > 40 µM | > 40 µM | > 40 µM
COC(=O)[C@@H]1C[C@@]23C4=C(CC[C@@H]5CN6C[C@H](C)[C@@](O)(C=C[C@@]52C=O)[C@]63O)CC[C@@H]41 [YUZURIMINE C] | > 40 µM | 80.6% | > 40 µM | > 40 µM | > 40 µM | > 40 µM
COC(=O)[C@@H]1C[C@@]23C4=C(CC[C@@H]5CN6C[C@@H](C)[C@@H](C=C[C@@]52C=O)[C@]63O)CC[C@@H]41 [DAPHHIMALENINE B] | > 40 µM | 64.9% | > 40 µM | > 40 µM | > 40 µM | > 40 µM
COC(=O)[C@@H]1C[C@@]23C4=C(CC[C@@H]5CN6C[C@@H](C)[C@@H](C[C@@H](O)[C@@]52CO)[C@]63O)CC[C@@H]41 [DAPHNEZOMINE K] | > 40 µM | 0% | > 40 µM | > 40 µM | > 40 µM | > 40 µM
